≈ marks a conversion by molar mass, not a printed value. Calls of active or inactive are those of the source. The rule behind the calls is not given here.
Tests used:
Aspergillus fumigatus [1] = test: Antifungal activity against Aspergillus fumigatus CCTCC AF 93048 after 48 hrs by micro broth dilution method; assay type: functional; conditions: CCTCC AF 93048, 48 h
In short: (§1)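 Broth microdilution in RPMI-1640 (NaHCO3, MOPS, pH 7.0). Compounds are dissolved in DMSO and serially diluted 2-fold to eight concentrations, with stocks of […]. Fungal inocula are 2 × 10³ cfu/mL. Plates are incubated 48 h at 28 °C. The MIC is the lowest concentration with no turbidity, and the highest concentration tested is 100 μg/mL.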

Candida parapsilosis [2] = test: Antifungal activity against Candida parapsilosis ATCC 22019 after 48 hrs by micro broth dilution method; assay type: functional; conditions: Lodderomyces parapsilosis, ATCC 22019, 48 h; in short: as §1
[3] = Selectivity index, ratio of IC50 for HEK293T cells to MIC for Aspergillus fumigatus CCTCC AF 93048; assay type: toxicity; conditions: human, read-out: Selectivity Index
[4] = Selectivity index, ratio of IC50 for HEK293T cells to MIC for Candida parapsilosis ATCC 22019; assay type: toxicity; conditions: human, read-out: Selectivity Index
[5] = Selectivity index, ratio of IC50 for HEK293T cells to MIC for Candida albicans ATCC MYA-2876; assay type: toxicity; conditions: human, read-out: Selectivity Index
HEK-293T = test: Cytotoxicity against HEK293T cells assessed as growth inhibition after 48 hrs by MTT assay; assay type: cell-based; conditions: Homo sapiens
In short: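 293T cells are grown in DMEM with 10% FBS, L-glutamine and penicillin/streptomycin at 37 °C in 5% CO₂. Cells are seeded at 7 × 10³ per well and exposed to six concentrations (0.33-100.0 μM) for 48 h. MTT is then added for 4 h, formazan is dissolved in DMSO and read at 570 nm. IC50 comes from non-linear regression, n = 3 independent experiments.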

Candida albicans [6] = test: Antifungal activity against Candida albicans ATCC MYA-2876 after 48 hrs by micro broth dilution method; assay type: functional; conditions: ATCC MYA-2876, 48 h; in short: as §1
Candida parapsilosis [7] = test: Antifungal activity against Candida parapsilosis ATCC 22019 at 100 ug/ml after 48 hrs by micro broth dilution method; assay type: functional, organism-based; in short: as §1
Candida albicans [8] = test: Antifungal activity against Candida albicans ATCC MYA-2876 at 100 ug/ml after 48 hrs by micro broth dilution method; assay type: functional, organism-based; in short: as §1
Aspergillus fumigatus [9] = test: Antifungal activity against Aspergillus fumigatus CCTCC AF 93048 at 100 ug/ml after 48 hrs by micro broth dilution method; assay type: functional, organism-based; in short: as §1

SMILES	MIC (Aspergillus fumigatus [1])	MIC (Candida parapsilosis [2])	selectivity ratio [3]	selectivity ratio [4]	selectivity ratio [5]	IC50 (HEK-293T)	MIC (Candida albicans [6])	Activity (Candida parapsilosis [7])	Activity (Candida albicans [8])	Activity (Aspergillus fumigatus [9])
C[C@@H]1C[C@H](C)C[C@H](C)[C@@H](O)CC(=O)O[C@H]([C@@H]2CCC[C@H]2C(=O)OCCN2CCCCC2)C/C=C/C=C(/C#N)[C@H](O)[C@@H](C)C1	50 µg/mL (≈ 83.2 µM)	100 µg/mL (≈ 166 µM)	0.55	0.28	0.28	27.6 µg/mL (≈ 46 µM)	100 µg/mL (≈ 166 µM)			
C[C@@H]1C[C@H](C)C[C@H](C)[C@@H](O)CC(=O)O[C@H]([C@@H]2CCC[C@H]2C(=O)OCCN2CCN(C)CC2)C/C=C/C=C(/C#N)[C@H](O)[C@@H](C)C1	50 µg/mL (≈ 81.2 µM)	25 µg/mL (≈ 40.6 µM)	1.17	2.34	0.58	58.5 µg/mL (≈ 94.9 µM)	100 µg/mL (≈ 162 µM)			
C[C@@H]1C[C@H](C)C[C@H](C)[C@@H](O)CC(=O)O[C@H]([C@@H]2CCC[C@H]2C(=O)O)C/C=C/C=C(/C(N)=O)[C@H](O)[C@@H](C)C1	> 100 µg/mL	> 100 µg/mL					> 100 µg/mL	inactive	inactive	inactive
C[C@@H]1C[C@H](C)C[C@H](C)[C@@H](O)CC(=O)O[C@H]([C@@H]2CCC[C@H]2C(=O)OCCN2CCCC2)C/C=C/C=C(/C#N)[C@H](O)[C@@H](C)C1	50 µg/mL (≈ 85.2 µM)	12.5 µg/mL (≈ 21.3 µM)	0.71	2.81	0.71	35.2 µg/mL (≈ 60 µM)	50 µg/mL (≈ 85.2 µM)			

From ChEMBL document CHEMBL4382218, “Design, synthesis and antifungal evaluation of borrelidin derivatives” (Bioorg Med Chem, 2018)
